The source of these data is paper PMC8435006 (ACS infectious diseases, 2021).

What is called Ki is the dissociation constant of the complex between target and ligand, obtained from inhibition or displacement.

One experiment addresses Sfh-I (B2 MBL) (Serratia fonticola, UniProt Q9RMI1). Put plainly: Ki by imipenem hydrolysis, purified recombinant Sfh-I. The format is biochemical. To be noted: ratio of Ki values. The procedure, abridged: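 Sfh-I (2 nM final) hydrolysing imipenem at 30 °C, monitored at 300 nm under steady-state conditions in 10 mM HEPES pH 7.5, 200 mM NaCl, 50 mg/L BSA, with no added zinc. Reactions were started by adding enzyme to the substrate plus inhibitor (DMSO stock diluted in buffer). Ki came from competitive-model fits of the rates, and the fold value is the ratio of Ki values.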

For the next experiment, the target named is NDM-1 (B1 MBL). To be noted: read-out: Ki against NDM-1; MMTZs; same protocol; ref 6 (Rossi et al); cited from earlier work.
In a further experiment the target is IMP-1 (B1 MBL). To be noted: read-out: Ki against IMP-1; MMTZs; same protocol; ref 6 (Rossi et al); cited from earlier work.
The next experiment addresses L1 (B3 MBL) (Stenotrophomonas maltophilia, UniProt P52700). Kind of experiment: Ki by imipenem hydrolysis, purified recombinant L1. In kind it is biochemical. To be noted: read-out: Ki against L1; MMTZs; imipenem substrate, 30 °C, pH 7.5, 20 μM ZnSO4. In outline: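 Steady-state imipenem hydrolysis by purified L1 (2 nM final) at 30 °C, followed as the absorbance decrease at 300 nm (Δε300 = −9000 M−1cm−1). Buffer was 10 mM HEPES pH 7.5, 200 mM NaCl, 50 mg/L BSA and 20 μM ZnSO4. Inhibitor came from a DMSO stock diluted into buffer, and enzyme was added last. Rates from slopes were fitted to a competitive inhibition model for Ki.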

In a further experiment the target is VIM-2 (B1 MBL). To be noted: read-out: Ki against VIM-2; MMTZs; same protocol; ref 6 (Rossi et al); cited from earlier work.
For the next experiment, the target named is CphA. To be noted: read-out: Ki against CphA; captopril isomers; ref Table S1; cited from earlier work.
Experiment [1] has as its system E. coli DH10B expressing L1. Put plainly: Imipenem MIC potentiation, broth microdilution, L1 producer. The format is cell-based. Background: Dilution methods test growth across graded concentrations, often in twofold steps.
The subject of experiment [2] is E. coli DH10B expressing NDM-1. Kind of experiment: Imipenem MIC potentiation, broth microdilution, NDM-1 producer. To be noted: 100 μg/mL MMTZ; E. coli DH10B producing NDM-1. In kind it is cell-based.
Experiment [3] has as its system E. coli DH10B expressing Sfh-I. Put plainly: Imipenem MIC potentiation, broth microdilution, Sfh-I producer. The format is cell-based. To be noted: 100 μg/mL MMTZ; E. coli DH10B producing Sfh-I.
Setting [4] is: 100 μg/mL MMTZ, E. coli DH10B producing L1.
Where [5] appears, read: 50 μg/mL inhibitor, L1-expressing E. coli DH10B.

L1 (B3 MBL), sequence (P52700 34-290): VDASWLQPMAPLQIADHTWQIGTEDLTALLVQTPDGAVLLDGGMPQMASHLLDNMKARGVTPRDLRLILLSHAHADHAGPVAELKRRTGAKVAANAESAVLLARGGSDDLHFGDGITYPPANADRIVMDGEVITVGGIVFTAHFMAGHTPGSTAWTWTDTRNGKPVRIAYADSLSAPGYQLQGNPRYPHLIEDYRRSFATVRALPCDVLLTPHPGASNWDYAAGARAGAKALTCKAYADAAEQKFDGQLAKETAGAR

Turning to `CCOC(=O)[C@@]1(CS)N[C@@H](C(=O)O)CS1` [D-anti-1a], the “Fold less potent against Sfh-I than L-anti-1a” value at Sfh-I (B2 MBL) was 125 – 800 fold. Moreover, the Ki on NDM-1 (B1 MBL) is 2500 ± 500 nM; on IMP-1 (B1 MBL) it was 1300 ± 100 nM; at L1 (B3 MBL), 4000 ± 500 nM; at VIM-2 (B1 MBL), 390 ± 40 nM.
`C[C@H](CS)C(=O)N1CCC[C@H]1C(=O)O` [L-captopril]: the inhibitory constant (Ki) on CphA was 950000 nM.
Consider `CCOC(=O)[C@]1(CS)N[C@H](C(=O)O)CS1` [L-anti-1a], for which the “Reduction of imipenem MIC” value in [1] (setting [4]), in [2] and in experiment [3] was 4 fold in each case. The Ki at NDM-1 (B1 MBL) was 5200 ± 700 nM; at IMP-1 (B1 MBL), 1000 ± 200 nM; at L1 (B3 MBL) it was 10000 ± 800 nM; at VIM-2 (B1 MBL), 380 ± 50 nM.
For the molecule `C[C@H](CS)C(=O)N1CCC[C@@H]1C(=O)O` [D-captopril], on CphA, the Ki is 72000 nM.
Take `CCOC(=O)[C@@]1(CS)N[C@@H](C(=O)O)C(C)(C)S1` [D-anti-1b]: the “Fold less potent against Sfh-I than L-anti-1a” value on Sfh-I (B2 MBL) is 125 – 800 fold. Moreover, the Ki on NDM-1 (B1 MBL) was 3100 ± 300 nM; at IMP-1 (B1 MBL), 930 ± 80 nM; on L1 (B3 MBL), 1400 ± 200 nM; on VIM-2 (B1 MBL), 900 ± 100 nM.
On to `CCOC(=O)[C@]1(CS)N[C@@H](C(=O)O)C(C)(C)S1` [D-syn-1b], for which the “Reduction of imipenem MIC” value in [1] (setting [5]) is listed as “four-fold”; in [1] (setting [4]), “least effect”; in [2], “least effect”; in experiment [3], “least effect”. The inhibition constant Ki on NDM-1 (B1 MBL) was 600 ± 50 nM; at IMP-1 (B1 MBL), 2000 ± 200 nM; on L1 (B3 MBL) it was 4000 ± 600 nM; at VIM-2 (B1 MBL), 1900 ± 100 nM.
On to `CCOC(=O)[C@@]1(CS)N[C@H](C(=O)O)C(C)(C)S1` [L-syn-1b], for which, in [1] (setting [5]), the “Reduction of imipenem MIC” value is “four-fold”. In addition, the Ki at NDM-1 (B1 MBL) is 8000 ± 1000 nM; on IMP-1 (B1 MBL), 6000 ± 600 nM; on L1 (B3 MBL) it was 28000 ± 3000 nM; on VIM-2 (B1 MBL) it was 3600 ± 400 nM.
As for `CCOC(=O)[C@]1(CS)N[C@H](C(=O)O)C(C)(C)S1` [L-anti-1b], in [1] (setting [5]), the “Reduction of imipenem MIC” value was “four-fold”. The Ki was 440 ± 60 nM on NDM-1 (B1 MBL), 460 ± 50 nM at IMP-1 (B1 MBL), 20000 ± 2000 nM on L1 (B3 MBL) and 750 ± 90 nM at VIM-2 (B1 MBL).
